Key:
Rattus norvegicus [1] = assay: Effect on increase in reflex latent time after administration of 1 mg/kg of the compound; type: functional
Method in brief: (§1)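 Rats (180-200 g), scopolamine-induced amnesia in a step-through passive avoidance task. Scopolamine 2 mg/kg ip 15 min before training; test substance suspended in 0.5% Tween-80, given ip at 1 or 10 mg/kg 30 min before training; vehicle controls. Retention tested 24 h later: latency to enter dark chamber (max 180 s) and % animals not entering. n=12 per group.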

Rattus norvegicus [2] = assay: Effect on number of animals not entering the dark chamber after administration of 10 mg/kg of the compound
Rattus norvegicus [3] = assay: Effect on latency to enter dark chamber after administration of 1 mg/kg of the compound; type: functional; method in brief: as §1
Rattus norvegicus [4] = assay: Effect on increase in reflex latent time after administration of 400 mg/kg of the compound; type: functional
Rattus norvegicus [5] = species on record: Rattus norvegicus; assay: […]; type: functional; conditions: dose 400 mg/kg
Rattus norvegicus [6] = assay: Effect on increase in reflex latent time after administration of 600 mg/kg of the compound; type: functional
Rattus norvegicus [7] = assay: Effect on increase in reflex latent time after administration of 10 mg/kg of the compound; type: functional; method in brief: as §1

Compound | Time (Rattus norvegicus [1]) | Number (Rattus norvegicus [2]) | Number (Rattus norvegicus [3]) | Time (Rattus norvegicus [3]) | Time (Rattus norvegicus [4]) | Number (Rattus norvegicus [5]) | Number (Rattus norvegicus [6]) | Number (Rattus norvegicus [7])
O=[N+]([O-])c1ccc(/C=N/c2nc(-c3ccccc3)cs2)cc1 | 157 s | 42% | 58% | 88 s | – | – | – | –
Oc1ccc(/C=N/c2nccs2)cc1 | 96 s | 14% | 42% | 41 s | – | – | – | –
Clc1ccc(/C=N/c2nccs2)cc1 | 61 s | 66% | 25% | 123 s | – | – | – | –
NC(=O)CN1CCCC1=O [PIRACETAM] | – | – | – | – | 75 s | 33% | 58% | –
C(=N\c1nc(-c2ccccc2)cs1)/c1ccccc1 | 12 s | 33% | 0% | 68 s | – | – | – | –
Cc1csc(/N=C/c2ccc([N+](=O)[O-])cc2)n1 | 76 s | 50% | 42% | 126 s | – | – | – | –
CN1[C@@H]2C[C@@H](OC(=O)[C@H](CO)c3ccccc3)C[C@H]1[C@@H]1O[C@@H]12 [SCOPOLAMINE] | 53 s | – | 17% | – | – | – | – | –
CC(=O)N1CCOC1c1cccc(Cl)c1 (configuration not stated) | 25 s | – | 0% | 103 s | – | – | – | 58%
O=[N+]([O-])c1ccc(/C=N/c2nccs2)cc1 | 68 s | 50% | 42% | 129 s | – | – | – | –
Oc1ccc(/C=N/c2nc3ccccc3s2)cc1 | 104 s | 0% | 58% | 15 s | – | – | – | –
